Assay results from paper PMC8144669 (The Journal of Biological Chemistry, 2021).

Tests used:
Assay type in all cases: biochemical
[1] = biological target: T1, M4RA (MLL4SET-RBBP5AS-ABM-ASH2LSPRY) (Homo sapiens, UniProt O14686); assay: Mass-spectrometry-based
Outline: (§1)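 Enzyme (E. coli-expressed SET–RBBP5–ASH2L ternary complex) was preincubated 15 min with 0, 50 or 100 μM AdoHcy. […] Samples taken every 30 s were quenched with TFA (0.5% final) and chilled to 4 °C. Monomethylated peptide was measured by MALDI-TOF in a CHCA matrix. Data were analysed by Lineweaver–Burk plots and nonlinear fits to competitive, noncompetitive and uncompetitive models, choosing the best coefficient of determination and lowest error.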

[2] = biological target: T2, M3RA (MLL3SET-RBBP5AS-ABM-ASH2LSPRY) (Homo sapiens, UniProt Q8NEZ4); assay: Mass-spectrometry-based
T2 sequence (Q15291 330-360 partner limits assumed, one chain of several): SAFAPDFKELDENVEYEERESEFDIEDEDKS
T2 sequence (Q9UBL3 380-599 partner limits assumed, one chain of several): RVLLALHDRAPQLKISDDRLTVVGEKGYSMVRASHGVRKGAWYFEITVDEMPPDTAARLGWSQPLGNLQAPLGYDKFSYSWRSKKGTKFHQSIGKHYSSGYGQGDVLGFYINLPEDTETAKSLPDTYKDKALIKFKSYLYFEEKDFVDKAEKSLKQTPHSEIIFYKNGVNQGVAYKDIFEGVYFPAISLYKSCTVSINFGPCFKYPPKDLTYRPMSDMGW
Outline: as §1

[3] = biological target: T2, M3RA (MLL3SET-RBBP5AS-ABM-ASH2LSPRY); assay: Continuous enzyme-coupled methylation assay, M3RA
[4] = biological target: T1, M4RA (MLL4SET-RBBP5AS-ABM-ASH2LSPRY); assay: Continuous enzyme-coupled methylation assay, M4RA
[5] = substrate: C[S+](CC[C@H](N)C(=O)[O-])C[C@H]1O[C@@H](n2cnc3c(N)ncnc32)[C@H](O)[C@@H]1O; assay: Continuous enzyme-coupled methylation assay, M3RA; settings: other: H3P20 fixed at 1600 μM; pH 8.0; 30.0 °C
[6] = substrate: C[S+](CC[C@H](N)C(=O)[O-])C[C@H]1O[C@@H](n2cnc3c(N)ncnc32)[C@H](O)[C@@H]1O; assay: Continuous enzyme-coupled methylation assay, M4RA; settings: other: H3P20 fixed at 1600 μM; pH 8.0; 30.0 °C
[7] = Ki, varied AdoMet, global fit to Competitive model (Model Fit: Competitive)
[8] = varied substrate AdoMet, H3P20 constant 400 μM
[9] = varied substrate H3P20, AdoMet constant 200 μM

T1 sequence (Q15291 330-360 partner limits assumed, one chain of several): as the sequence (Q15291 330-360 partner limits assumed, one chain of several) above
T1 sequence (Q9UBL3 380-599 partner limits assumed, one chain of several): as the sequence (Q9UBL3 380-599 partner limits assumed, one chain of several) above

Molecule: Nc1ncnc2c1ncn2[C@@H]1O[C@H](CSCC[C@H](N)C(=O)O)[C@@H](O)[C@H]1O [AdoHcy, S-adenosylhomocysteine]
- Ki [1, 7]: 11.2 µM
- Inhibition pattern [1, 8]: Competitive
- Inhibition pattern [1, 9]: Noncompetitive
- Ki [2, 7]: 4.19 µM
- Inhibition pattern [2, 8]: Competitive
- Inhibition pattern [2, 9]: Noncompetitive

Molecule: C[S+](CC[C@H](N)C(=O)[O-])C[C@H]1O[C@@H](n2cnc3c(N)ncnc32)[C@H](O)[C@@H]1O (stereo partly shown) [AdoMet, S-adenosylmethionine]
- Kd [3]: 4.29 ± 0.44 µM
- KBA ([3]; from secondary plots, Michaelis constant for formation of EAB from A to EB): 27.23 ± 3.05 µM
- Kd [4]: 10.3 ± 0.46 µM

Molecule: M3RA: ternary complex of MLL3 SET domain, RBBP5AS-ABM and ASH2LSPRY
- kcat ([3]; from secondary plots): 0.108 ± 0.00783 s⁻¹

Molecule: Nc1ncnc2c1ncn2[C@@H]1O[C@H](C[C@@H](N)CC[C@H](N)C(=O)O)[C@@H](O)[C@H]1O [Sinefungin]
- Inhibition pattern [3, 8]: Competitive
- Inhibition pattern [3, 9]: Noncompetitive
- Inhibition pattern [4, 8]: Competitive
- Inhibition pattern [4, 9]: Noncompetitive

Molecule: M4RA: ternary complex of MLL4 SET domain, RBBP5AS-ABM and ASH2LSPRY
- kcat ([4]; from secondary plots): 0.108 ± 0.00533 s⁻¹

B1: M3RA (MLL3SET-RBBP5AS-ABM-ASH2LSPRY) (Homo sapiens) (protein)
chain: SNVYLARSRIQGLGLYAARDIEKHTMVIEYIGTIIRNEVANRKEKLYESQNRGVYMFRMDNDHVIDATLTGGPARYINHSCAPNCVAEVVTFERGHKIIISSSRRIQKGEELCYDYK
- Km [5]: 20.0 ± 1.5 µM
- kcat [5]: 0.0833 ± 0.0017 s⁻¹

B2: M4RA (MLL4SET-RBBP5AS-ABM-ASH2LSPRY) (Homo sapiens) (protein)
chain: NNVYLARSRIQGLGLYAAKDLEKHTMVIEYIGTIIRNEVANRREKIYEEQNRGIYMFRINNEHVIDATLTGGPARYINHSCAPNCVAEVVTFDKEDKIIIISSRRIPKGEELTYDYQ
- Km [6]: 6.9 ± 0.4 µM
- kcat [6]: 0.08 ± 0.0017 s⁻¹
